High-throughput results: PubChem, several laboratories
STEP inh – inhibitors of human striatal-enriched phosphatase STEP; P54829; recombinant STEP, OMFP fluorogenic substrate, fluorescence; inhibition, % at 20 µM; 0.25% of 360,000 active;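 active = inhibition at 20 µM, scaled per plate between control wells, above about 37%, limit read from the data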
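Assay system: isolated STEP enzyme / Timing: 20 min at room temperature, dark / Doses: 20 µM, 1% DMSO / Technique: fluorescence intensity, excitation 480 nm, emission 540 nm / Reagent: fluorogenic phosphatase substrate OMFP at 25 µM final / Measure: percent inhibition scaled to no-enzyme and uninhibited-enzyme controls, plate-pattern corrected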
Scp1 inh – Scp-1 (human) phosphatase inhibition. Recombinant Scp1, phosphopeptide, malachite green phosphate absorbance. inhibition, % at 20 µM. 0.88% of 340,000 active. Q9GZU7;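 active = inhibition above about 50% at 20 µM, limit read from the data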
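assay system = SCP-1 phosphatase catalytic domain, residues 76-261 | buffer or medium = 50 mM Tris acetate pH 5.5, 0.005% Tween-20, 10 mM MgCl2 | incubation = enzyme reaction 45 min at room temperature, colour 5 min, stabilisation 30 min | signal = Phosphate-binding colour reagent, absorbance read at 630 nm | measure = % inhibition at 20 µM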
GRK2 aptamer HTS – human GRK2 inhibition via aptamer displacement. bead flow cytometry, FAM-aptamer displacement from GRK2. inhibition of aptamer binding, % at 10 µM. 0.59% of 330,000 active. P25098;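 active = inhibition of aptamer binding above 40%, roughly 3 SD of noise, on plates passing a quality check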;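 note: median bead fluorescence of bound FAM aptamer so fluorescent compounds give negative values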
SUMO1-SIM PPI – modulators of human SUMO1-mediated protein-protein interactions. P63165. SUMO1 binding to a labelled peptide, TR-FRET, 1 h. inhibition, % at 20 µM. 0.33% of 360,000 active. AID 602429; in the data active = inhibition above about 37%
LMPTP inh – blocks human LMPTP phosphatase | AID 651560 | P24666 | 0.22% of 360,000 active | recombinant LMPTP-A, OMFP fluorogenic substrate, fluorescence intensity | inhibition, % at 20 µM;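 active = compounds that cut the enzyme signal by at least half of the control window in the single-dose screen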
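Material: LMPTP-A; amount: 0.625 nM enzyme; doses: single 20 µM dose; times: reaction 50 min, room temperature, dark; technique: fluorescence intensity of OMFP turnover product; benchmarks: no-enzyme and uninhibited controls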
DNMT1 inh – DNMT1 (human) enzyme inhibition. 0.83% of 360,000 active. inhibition (reported as % activation of signal), % at 10 µM. DNMT1 molecular beacon, Hinp1I cleavage, fluorescence; in the data active = inhibition above about 50%
Target sequence (P26358 504-1616 limits assumed): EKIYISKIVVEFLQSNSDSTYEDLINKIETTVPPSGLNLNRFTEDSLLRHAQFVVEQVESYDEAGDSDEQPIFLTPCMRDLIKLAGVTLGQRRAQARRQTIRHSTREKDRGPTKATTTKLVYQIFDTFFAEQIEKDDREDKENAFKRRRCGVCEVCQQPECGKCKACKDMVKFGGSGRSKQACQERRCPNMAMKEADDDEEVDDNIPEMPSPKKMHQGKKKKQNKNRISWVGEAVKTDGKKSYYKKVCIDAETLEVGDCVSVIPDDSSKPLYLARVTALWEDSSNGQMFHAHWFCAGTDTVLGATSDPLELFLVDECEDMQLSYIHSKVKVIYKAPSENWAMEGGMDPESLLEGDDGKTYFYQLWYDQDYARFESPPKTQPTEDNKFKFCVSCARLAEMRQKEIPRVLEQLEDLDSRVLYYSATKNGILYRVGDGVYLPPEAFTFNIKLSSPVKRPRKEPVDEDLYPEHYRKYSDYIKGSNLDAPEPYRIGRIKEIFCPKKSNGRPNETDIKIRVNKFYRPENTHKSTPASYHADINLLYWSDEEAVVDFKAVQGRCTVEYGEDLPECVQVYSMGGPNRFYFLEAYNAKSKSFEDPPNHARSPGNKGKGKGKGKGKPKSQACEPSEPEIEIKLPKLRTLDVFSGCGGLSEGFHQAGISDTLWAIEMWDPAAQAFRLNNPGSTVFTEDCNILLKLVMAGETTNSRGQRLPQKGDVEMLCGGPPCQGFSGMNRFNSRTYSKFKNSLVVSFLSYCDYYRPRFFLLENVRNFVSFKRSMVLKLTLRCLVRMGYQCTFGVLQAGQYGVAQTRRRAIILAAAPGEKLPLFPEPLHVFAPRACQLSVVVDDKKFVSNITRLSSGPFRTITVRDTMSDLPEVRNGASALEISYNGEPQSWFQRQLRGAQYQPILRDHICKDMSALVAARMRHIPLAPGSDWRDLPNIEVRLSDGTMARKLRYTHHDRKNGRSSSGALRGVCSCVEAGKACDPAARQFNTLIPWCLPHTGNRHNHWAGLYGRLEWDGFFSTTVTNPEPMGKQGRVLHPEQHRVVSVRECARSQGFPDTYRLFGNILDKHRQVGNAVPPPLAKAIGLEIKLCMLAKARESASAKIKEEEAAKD
Scp1 confirm – Scp-1 (human) inhibition, single-dose confirmed; shares compounds with Scp1 inh; 61% of 2,500 active; recombinant SCP-1 catalytic domain, phosphate release, malachite green absorbance; inhibition, % at 20 µM
Scp-1 MG ctr – interferes with malachite green readout, flagging false Scp-1 hits; shares compounds with Scp1 inh; Colorimetric interference counterscreen, malachite green absorbance 630 nm; apparent inhibition (interference), % at 20 µM; 2,500 tested, under 10 active; AID 540313;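 note: compounds added after enzyme reaction finished so only phosphate colour detection is probed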
Scp-1 Tm shift – Scp-1 (human) binding by thermal shift; shares compounds with Scp1 inh; Recombinant SCP1, Sypro Orange thermal shift Tm; thermal shift relative to vanadate control, % at 40 µM; 25% of 1,500 active;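 active = substances whose mean melting-temperature shift, as a percentage of the reference inhibitor's shift, reaches about 5.3%, limit read from the data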
Hits are given with their value; – = inactive; · = no result given. The list is not random: actives were taken first. Their share in the collection is about 2.2%.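 Rule for the calls, unless noted: active = inhibition of at least 30% at 20 µM; inactive = the rest.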

SMILES | STEP inh | Scp1 inh | GRK2 aptamer HTS | SUMO1-SIM PPI | LMPTP inh | DNMT1 inh | Scp1 confirm | Scp-1 MG ctr | Scp-1 Tm shift
C[C@H]1CN([C@@H](C)CO)C(=O)c2cccc(NC(=O)c3ccncc3)c2O[C@H]1CN(C)C(=O)Nc1ccccc1 | – | 95 | – | – | – | – | 72 | – | –
C[C@H](CO)N1C[C@H](C)[C@@H](CN(C)Cc2ccccc2)Oc2c(NS(=O)(=O)c3cn(C)cn3)cccc2C1=O | – | 69 | – | – | – | – | – | – | ·
CCOc1ccc(NC(=O)c2ccc(NC(=O)c3ccc(NC(N)=O)cc3)cc2)cc1 | – | 58.8 | – | – | – | 55.9 | 35.1 | – | 8.0
CN(C)C(=O)c1ccc(OCC(F)(F)F)nc1 | – | 79.2 | – | – | – | – | – | – | ·
C[C@H](CO)N1C[C@H](C)[C@@H](CN(C)Cc2ccncc2)Oc2c(NS(=O)(=O)c3ccc(F)cc3)cccc2C1=O | – | 59 | – | – | – | – | – | – | ·
Cc1ccc(S(=O)(=O)N(CCCO)CC(O)CON=C2c3ccccc3-c3ccccc32)cc1 (stereo not drawn) | – | 61.1 | – | – | – | – | – | – | ·
CC(=O)NCC1(c2ccccc2)CCN(CCCC(=O)c2ccc(F)cc2)CC1 | – | · | · | – | – | – | · | · | ·
CCCCn1c(N)c(N(CCOC)C(=O)c2cc(-c3ccc(OC)c(OC)c3)nc3ccccc23)c(=O)[nH]c1=O | – | – | – | – | – | – | · | · | ·
O=[N+]([O-])c1ccc(Cl)c(-c2ccc(/C=N/n3cnnc3)o2)c1 | – | 62 | – | – | – | – | 52 | – | –
NC(=O)C[n+]1cccc2ccccc21 | – | 99 | – | – | – | – | – | – | ·
C=CCOc1ccc(/C=C\c2nc(O)c([N+](=O)[O-])c(=O)[nH]2)cc1OCC | – | 99 | – | – | – | – | 45 | – | –
Cc1ccc(S(=O)(=O)N2CCCC2C(=O)OCc2ccco2)cc1 (stereo not drawn) | – | 77.0 | – | – | – | – | 69.2 | – | –
Cc1ccc(OCC(=O)N2N=C(c3ccncc3)CC2(O)C(F)(F)F)cc1C (stereo not drawn) | – | 103 | – | – | – | – | – | – | ·
CC#CC#Cc1cccc(=O)o1 | – | 54 | – | – | – | 56 | 42 | – | –
Cc1ccc2c(c1)NC(=O)[C@@]1(C)[C@@H](c3ccccc3)[C@H]3COc4ccccc4[C@@H]3N1C2=O | – | – | · | – | – | – | · | · | ·
Cc1ccc(-c2csc(NCCn3c(C(F)(F)F)nc4ccccc43)n2)cc1 | – | 59 | – | – | – | – | – | – | ·
CC(C)NC(=O)C1(C)CN(S(C)(=O)=O)CC(=O)N1Cc1ccco1 (stereo not drawn) | · | · | · | – | – | · | · | · | ·
O=C(NCc1ccccc1Cl)c1csc([C@@H]2C[C@H](O)[C@@H](CO)O2)n1 | – | · | · | – | – | – | · | · | ·
O=C(COC(=O)/C=C/c1cccc(Cl)c1)Nc1ccc2[nH]c(=O)[nH]c2c1 | – | – | – | – | – | – | · | · | ·
CCn1ncc(Br)c1C(=O)NC(C)c1ccccc1 (stereo not drawn) | – | 81 | – | – | – | – | – | – | ·
COC(=O)c1ccc2nc(-c3ccc(Cl)cc3)c(Cc3ccsc3)n2c1 | · | · | · | – | – | · | · | · | ·
COc1cc2cc(CCOC(=O)CCCC(=O)O)oc(=O)c2cc1OC | – | – | – | – | – | – | · | · | ·
Cc1ccccc1-c1cc(C(=O)NCc2ccco2)nn1CC1CC(c2cccc([N+](=O)[O-])c2)=NO1 (stereo not drawn) | – | – | – | – | – | – | · | · | ·
CSc1ncccc1C(=O)NCc1nnc2ccccn12 | – | – | – | – | – | – | · | · | ·
O=S(=O)(c1ccc(Br)cc1Cl)N1CCN(CCO)CC1 | – | – | – | – | – | – | · | · | ·
SMILES | STEP inh | Scp1 inh | GRK2 aptamer HTS | SUMO1-SIM PPI | LMPTP inh | DNMT1 inh | Scp1 confirm | Scp-1 MG ctr | Scp-1 Tm shift
O=C(CCc1nc2sc3c(c2c(=O)[nH]1)CCCC3)NCCc1ccccc1 | – | – | – | – | – | – | · | · | ·
N/C(=N\OC(=O)CCCc1ccccc1)c1ccccc1 | – | – | – | – | – | – | · | · | ·
COc1ccc(NC(=O)c2ccc3c(c2)CCN3S(=O)(=O)c2ccccc2)c(OC)c1 | – | 61 | – | – | – | – | – | – | ·
Cc1oc(-c2cc(F)ccc2F)nc1CN(C)Cc1ccc2nccnc2c1 | – | – | – | – | – | – | · | · | ·
COc1ccc(S(=O)(=O)NNC(=O)Cc2csc(C)n2)cc1[N+](=O)[O-] | – | 60 | – | – | – | – | 64 | – | –
O=C(CSc1nnc2ccccn12)NC(=O)c1ccccc1Cl | – | 66 | – | – | – | – | 51 | – | –
Cc1cccc(C(O)c2ncc(-c3ccc(F)cc3)[nH]2)c1C (stereo not drawn) | – | · | · | – | – | – | · | · | ·
Cc1ccc(C(=O)/C=C/Nc2cccc(O)c2)cc1 | – | – | – | – | – | – | · | · | ·
O=C(O)c1cc2c(s1)-c1ccccc1CC2 | – | – | – | – | – | – | · | · | ·
O=C(O)CC(NC(=O)OCc1ccccc1)c1ccccc1 (stereo not drawn) | – | 73 | – | – | – | – | – | – | ·
O=C(CCN1C(=O)/C(=C\C=C\c2ccccc2)SC1=S)Nc1cccc(C(=O)O)c1 | – | 85 | – | – | – | – | 75 | – | 11
COc1ccc(N2CC(C(=O)Nc3ccc(S(=O)(=O)N4CCCC4)cc3)CC2=O)cc1 (stereo not drawn) | – | 54 | – | – | – | – | – | – | ·
CCCOc1ccc(-c2nnc(-c3cccs3)o2)cc1 | – | 67 | – | – | – | – | – | – | ·
COc1cccc(/C=N/NC(=O)CC2C(=O)NN=C2C)c1OC (stereo not drawn) | – | – | – | – | – | – | · | · | ·
O=C(O)C1CC=CCC1C(=O)NCc1ccccc1 (stereo not drawn) | – | – | – | – | – | – | · | · | ·
Cc1cccc(OCC(=O)NCC(=O)N=Nc2c(O)[nH]c3ccc([N+](=O)[O-])cc23)c1 | – | 59 | – | – | – | – | – | – | ·
NS(=O)(=O)c1ccc(CCNC(=O)c2ccc3nccnc3c2)cc1 | – | 99 | – | – | 55 | – | 76 | – | –
